Measured values gathered from unrelated publications.
Compare with care: the assays were run in different laboratories.
Target: Mitogen-activated protein kinase kinase kinase kinase 4 (MAP4K4, Homo sapiens, UniProt O95819)

Cn1cc(-c2cccc(N3CCc4c(sc5c4CC(C)(C)C5)C3=O)c2CO)cc(Nc2ccncn2)c1=O — inhibition (enzyme activity; inhibitor; 1 µM): 4%
Cn1cncc1[C@](O)(COc1ccc(C#N)cc1-c1ccc(OC(F)(F)F)cc1)c1ccc(C#N)cc1 — remaining binding (cell-free assay; competition with immobilised ligand; 1 µM): 100%
O=c1[nH]c2ccccc2n1C1CCN(Cc2ccc(-c3[nH]c4cc5ncnc5cc4nc3-c3ccccc3)cc2)CC1 — remaining signal (cell-free assay; 0.5 µM): 99.5%
N#CC1(c2ccccn2)CCN(Cc2cc(C(=O)O)c(=O)n3ccccc23)CC1 — remaining binding (cell-free assay; competition with immobilised ligand; 1 µM): 87%
COc1ncccc1-c1cnn2ccc(N3CCN(C(=O)OC(C)C)CC3)nc12 — remaining binding (binding; competition with immobilised ligand; 1 µM): 83%
Cn1cc(-c2cc(F)cc(N3CCn4c(cc5c4CCCC5)C3=O)c2CO)cc(Nc2ccc(N3CCN(C4COC4)CC3)cn2)c1=O — inhibition (enzyme activity; inhibitor; 0.1 µM): 23%
Cc1nn(C)cc1-c1nc2c(N3CCN(Cc4ccc(Cl)cc4)CC3)c(Cl)cnc2[nH]1 — remaining binding (binding; competition with immobilised ligand; 1 µM): 88%
CC(C)(C)c1cc(C=C(C#N)C#N)cc(Br)c1O — remaining activity (enzyme activity; inhibitor; 0.5 µM): 96.2%
Nc1ncc(-c2nc(N3CCOCC3)nc(N3CCOCC3)n2)c(C(F)F)n1 — remaining binding (binding; competition with immobilised ligand; 10 µM): 100%
